In the library only some 3.7% were active in any assay of this set; here they are far more common.
rCAG binder: binders of r(CAG) RNA repeats, primary screen, biochemical, fluorescence. r(CAG) RNA repeat, TO-PRO-1 dye displacement fluorescence. inhibition, % at 3 µM. 370,000 compounds, 1.3% hits;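 active means inhibition above the plate cutoff, the mean of all test compounds on that plate plus 3 SD, cut at about 35% in these data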;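 further: higher means more dye released from RNA so lower well fluorescence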
HCV core dimer: inhibitors of HCV core protein dimerization, primary screen, biochemical, TR-FRET, high-throughput; TR-FRET GST/Flag-core106 dimerization, 1536-well; inhibition, % at 5 µM; 300,000 compounds, 0.33% hits;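 active means inhibition above the mean of all tested compounds plus 3 SD, set per screening campaign, cut at about 45% in these data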
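System – GST-tagged and Flag-tagged HCV core protein residues 1-106 · Repeats – one well for each compound · Technique – TR-FRET 671 and 617 nm emission · Doses – one concentration, 5 µM, in 0.5% DMSO · Times – 4 h, 22.5 °C incubation · Also added – Eu donor and XL665 acceptor anti-tag antibodies · Measure – percent inhibition of core106 dimerization signal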
TAAR1 agonist: human TAAR1 agonists, primary screen, Fluo-8 calcium fluorescence, CHO RD-HGA16 cells. 360,000 compounds, 0.99% hits. activation, % at 3 µM. AID 624467, 2012. vehicle wells 0%, saturating PEA agonist 100%. Trace amine-associated receptor 1 (Homo sapiens), Q96RJ0;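 active means activation above the mean activation of all test compounds in the run plus 3 SD, cut at about 38% in these data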
Target sequence (Q96RJ0 whole entry, looked up): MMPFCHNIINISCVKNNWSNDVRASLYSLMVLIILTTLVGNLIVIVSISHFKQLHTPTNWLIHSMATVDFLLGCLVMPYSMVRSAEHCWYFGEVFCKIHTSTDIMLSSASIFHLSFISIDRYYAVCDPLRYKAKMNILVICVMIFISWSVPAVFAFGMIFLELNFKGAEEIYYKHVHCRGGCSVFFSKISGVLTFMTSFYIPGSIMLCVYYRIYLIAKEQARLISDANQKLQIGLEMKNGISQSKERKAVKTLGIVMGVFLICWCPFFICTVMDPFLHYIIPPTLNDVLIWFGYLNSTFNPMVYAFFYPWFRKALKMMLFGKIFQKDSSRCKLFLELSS
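System: CHO RD-HGA16 cells carrying human TAAR1 plus Gα16; Incubation: 17-24 h seeding, 75 min 37 °C dye, 30 min RT; Measured by: Fluo-8 fluorescence, 5 s baseline then 140 s kinetic read; Control set: DMSO and PEA EC100; Replication: single well for each compound.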
HCV NS3 hel inh: inhibitors of HCV NS3 helicase, primary screen, biochemical, Cy5 molecular beacon fluorescence; Hepatitis C virus NS3 helicase; NS3 helicase DNA unwinding; inhibition, % at 10.9 µM; 290,000 compounds, 0.56% hits; AID 1800, 2009;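 active means inhibition above the mean of all tested compounds plus 3 SD, set per campaign, cut at about 35% in these data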
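System: HCV NS3 helicase fragment; control set: DMSO and thioflavine S; technique: Cy5 fluorescence at 0 and 60 min, beacon hairpin quenching; reagent: beacon DNA duplex substrate plus ATP; replicates: singlicate; schedule: 1 h reaction at 25 °C, ATP-initiated; medium: MOPS buffer pH 6.5 with MgCl2, DTT, Tween20, BSA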
TAAR1 antagonist: human TAAR1 antagonists, primary screen, Fluo-8 calcium fluorescence, CHO RD-HGA16 cells; 360,000 compounds, 1.5% hits; inhibition, % at 3 µM; antagonist; AID 624466, 2012;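 active means inhibition above a per-plate cutoff, the mean inhibition of test compounds on that plate plus 3 SD, cut at about 49% in these data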
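Test system: RD-HGA16 CHO cells with stable hTAAR1 and Gα16 / Probe or stimulus: EC80 β-phenethylamine stimulus / Times: seeding 17-24 h prior, 75-min 37 °C, 30-min RT dye loading / Detection: Fluo-8 calcium-sensitive fluorescence / Read-out basis: % inhibition scaled between DMSO and EC80 PEA controls / Repeats: singlicate, one well per test compound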
TAAR1 nonsel count: nonselective antagonists in TAAR1 counter-screen cells, counter-screen for hTAAR1 antagonist project, cell-based, fluorescence, calcium; inhibition, % at 3 µM; AID 651780, 2012; counterscreen cell line, antagonist mode; shares compounds with TAAR1 antagonist; 2,400 compounds, 77% hits; in the data active means inhibition above about 22%;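 further: CHO-Ga16 host cells stimulated with ATP at an EC80 level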
TAAR1 ant conf: human TAAR1 antagonists, retest of hits, confirmation, cell-based, fluorescence; inhibition, % at 3 µM; shares compounds with TAAR1 antagonist; 2,400 compounds, 40% hits; TAAR1-expressing cells, fluorescence antagonist read-out; AID 651785, 2012; in the data active means inhibition above about 49%;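 further: CHO-Ga16 host cells challenged with agonist PEA near its EC80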
Ga16 ag counter: calcium activation in Ga16-expressing cells, counter-screen for TAAR1 antagonist project, cell-based, fluorescence; 2,400 compounds, 18% hits; shares compounds with TAAR1 antagonist; activation, % at 3 µM; agonist counterscreen; AID 651953, 2012; in the data active means activation above about 12%
TAAR1 ag counter: TAAR1 activation by candidate antagonists – cell-based, fluorescence, counter-screen for TAAR1 antagonist project; 2,400 compounds, 2% hits; shares compounds with TAAR1 antagonist; hTAAR1 cell line, agonist mode; AID 651955, 2012; activation, % at 3 µM; in the data active means activation above about 37%;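 further: CHO cells stably expressing TAAR1 with calcium dye readout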
Of the large screens only hits and unclear results are named; the others gave an inactive call (follow-up assays come after a bar, where shown).

Cc1c(C(=O)NCc2c(F)cc(F)cc2F)oc2ccc(S(=O)(=O)N3CCOCC3)cc12	TAAR1 antagonist 68 | TAAR1 nonsel count 24 | TAAR1 ant conf inactive | Ga16 ag counter inactive | TAAR1 ag counter inactive
O=C(C[C@@H]1C/C=C\C[C@H](Cc2ccc(F)cc2)C(=O)OC[C@H]2CCCN2C1=O)N[C@H](CO)Cc1ccccc1	TAAR1 antagonist 61 (no result: HCV core dimer, HCV NS3 hel inh) | TAAR1 nonsel count 23 | TAAR1 ant conf inactive | Ga16 ag counter inactive | TAAR1 ag counter inactive
CCOC(=O)C1=C(COC(=O)/C=C/c2ccccc2)NC(=O)NC1C (configuration not stated)	TAAR1 antagonist 63 (no result: HCV NS3 hel inh) | TAAR1 nonsel count 25 | TAAR1 ant conf inactive | Ga16 ag counter inactive | TAAR1 ag counter inactive
O=C1N[C@@H](c2ccccc2)COC(=O)[C@H](Cc2ccc(F)cc2)CC/C=C/C[C@H]1CC(=O)N(CCO)Cc1ccccc1	TAAR1 antagonist 61 (no result: HCV core dimer, HCV NS3 hel inh) | TAAR1 nonsel count 32 | TAAR1 ant conf inactive | Ga16 ag counter 13 | TAAR1 ag counter inactive
CC(C)(C)Cc1nnc(NS(=O)(=O)c2ccc([N+](=O)[O-])cc2)s1	none
CCOC(=O)C(C#N)(Cc1ccc2ccccc2n1)Cc1ccc2ccccc2n1	TAAR1 antagonist 64 (no result: HCV core dimer, HCV NS3 hel inh) | TAAR1 nonsel count 30 | TAAR1 ant conf inactive | Ga16 ag counter inactive | TAAR1 ag counter inactive
Cn1c(C(=O)NC2CC2)cc2c(=O)n(C)c3ccccc3c21	none
CCOc1ccc(/C=C/C(O)=C2/C(=O)NC3(C)CC2c2ccccc2O3)cc1OC (configuration not stated)	TAAR1 antagonist 60 | TAAR1 nonsel count 27 | TAAR1 ant conf 49 | Ga16 ag counter inactive | TAAR1 ag counter inactive
Cc1ccccc1OCC(=O)NNC(=O)C1CCN(c2ncnc3sc(C)c(C)c23)CC1	TAAR1 antagonist 70 (no result: HCV NS3 hel inh) | TAAR1 nonsel count 39 | TAAR1 ant conf 57 | Ga16 ag counter 13 | TAAR1 ag counter inactive
Cc1c(C(=O)Nc2ccc(F)cc2)oc2ccc(S(=O)(=O)N3CCC4(CC3)OCCO4)cc12	TAAR1 antagonist 62 | TAAR1 nonsel count 40 | TAAR1 ant conf 50 | Ga16 ag counter 12 | TAAR1 ag counter inactive
Cc1c(C(=O)Nc2ccc(F)cc2)oc2ccc(S(=O)(=O)N3CCCC3)cc12	none
CCN(CC)S(=O)(=O)c1ccc(C(=O)Nc2cc(S(=O)(=O)N3CCOCC3)ccc2N2CCN(C)CC2)cc1	none (no result: HCV core dimer, HCV NS3 hel inh)
COc1cc(-c2c(C#N)c(N)nc3c2c(C)nn3-c2ccc(C)c(C)c2)cc(OC)c1OC	none
COC(=O)[C@H](Cc1c[nH]c2ccccc12)NC(=O)CCCc1c[nH]c2ccccc12	none
CCCCc1c(-c2ccccc2OC)ncn1Cc1ccc(Br)cc1	none (no result: HCV core dimer, HCV NS3 hel inh)

Screens deposited in PubChem by The Scripps Research Institute Molecular Screening Center.
